Source: PubChem (several laboratories)
The list is not random: actives were taken first. Their share in the collection is about 1.7%.
Myeloid diff 2: myeloid differentiation induction | ER-HoxA9 myeloid progenitors, lysozyme-GFP differentiation, flow cytometry | calls only at 10 µM | hit rate 1% among 360,000;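 active means normalized GFP-positive differentiation at or above the plate's own cutoff, the solvent-only control mean plus 3 SD; inconclusive means no clear call, values can overlap the other calls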;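 further: cells exposed to compound for four days before flow analysis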
Vif imaging: HIV Vif inhibition. AID 602346. hit rate 0.35% among 340,000. inhibition, % at 7.49 µM. HEK293T cells, Vif self-association by quenched fluorescence, imaging, 24 h; in the data active means inhibition above about 50%, passing the limit was not always enough; inconclusive means no clear call, values can overlap the other calls; inactive means below about 31%
Pemphigus Ab inh: human desmoglein-3 autoantibody binding inhibition. binding (percent of control), % at 10 µM. P32926. DSG3-coupled beads, scFv-anti-DSG3-GFP binding, flow cytometry; stronger effect = lower value. hit rate 0.48% among 310,000;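 active means binding more than 3 SD below its plate's average and above zero; inconclusive means below that plate limit but binding exactly zero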;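 further: hits lower antibody fragment binding to DSG3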
T cell HTS: modulates CD8 T cell binding to vesicles | 2C CD8+ T cell-vesicle binding, flow cytometry; stronger effect = lower value | response (vesicle binding), % at 7 µM | hit rate 0.068% among 330,000 | AID 2052;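 active means response, share of CD8 T cells binding vesicles, and their 90th percentile fluorescence all below set limits, cut at about 80% in these data, passing the limit was not always enough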;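 further: values below 100% mean blocked vesicle binding to the CD8+ T cells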
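Incubation: binding step 1.5 h, 37 °C, antibody labelling 20 min, ice; system: murine 2C transgenic CD8+ T lymphocytes; technique: cytometric PE anti-B7-1 and Alexa647 anti-CD8 signals after 1% paraformaldehyde fixation; also added: QL9-charged Drosophila Ld/ICAM-1/B7-1 vesicles; control set: naked versus QL9-loaded vesicles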
* hit, by the source's call; i = inactive; ? = inconclusive; · = no result given; + = active, no number.

SMILES	Myeloid diff 2	Vif imaging	Pemphigus Ab inh	T cell HTS
N#Cc1c(Cl)cccc1-n1ccnc1	+	14	100	140
O=C(Nc1ccc(Cl)cc1Cl)c1cc2ccccc2o1	i	1	96*	215
O=C(Nc1ccc(N2CCCC2)cc1)c1cc(Cl)ccc1Cl	+	3	71*	227
Cc1cc(N2CCN(C)CC2)ccc1NC(=O)c1ccc(-c2ccc(Cl)cc2)o1	+	4	108	331
CCn1c(SCC(=O)Nc2ccc3c(c2)OCO3)nc2c(c1=O)SC(C)C2 (stereo unspecified)	+	·	97	900
CN(C)S(=O)(=O)NCC1CCCN(Cc2ccc(-c3ccccc3)cc2)C1 (stereo unspecified)	i	-21	105	199
CCOC(=O)C1CCN(C(=O)/C(C)=C\c2ccccc2)CC1	i	4	108	354
Cc1nn(C)c(C)c1N1C(=O)c2cccc3c(Br)ccc(c23)C1=O	+	·	110	268
CC(C)(O)CC[C@@H](O)[C@](C)(O)C1CC[C@@]2(O)C3=CC(=O)[C@]4(O)C[C@@H](O)[C@@H](O)C[C@]4(C)C3CC[C@]12C (stereo partly specified)	i	-3	106	193
N#C/C(=C/c1ccc(N2CCOCC2)o1)C(=O)Nc1ccccc1	+	·	162	·
Cc1nonc1OCCCNc1ccc([N+](=O)[O-])cc1Cl	+	-2	203	326
O=C(Sc1n[nH]c(=O)[nH]c1=O)c1ccccc1	i	-1	132	·
CC[C@@H]1C/C=C\Cc2ccccc2[C@@H](C(=O)C[C@@H](O)CC(C)=O)OC1=O	i	0	98	273
O=C(COc1ccc(F)cc1Br)NCC1(N2CCCCC2)CCCCC1	i	5	126	479
C=CCNC(=O)CSCc1ccc(Br)cc1	+	11	97	710
CCOC(=O)[C@]12CCC=C1N(Cc1ccccc1)C(=O)[C@H](CC(=O)NCc1ccccc1)C2	i	·	·	·
Cc1ccc(-n2c(N)c(C#N)c(-c3ccccc3)c(C#N)c2=O)cc1	i	4	102	235
CC(C)C(=O)NCCc1nc(-c2ccccc2Cl)no1	i	83*	112	686
CC(/C=C/c1ccc(O)cc1)=N/O	+	-2	106	291
CCOc1ccc(CCNC(=O)COC(=O)c2nccnc2N)cc1OCC	i	17	111	330
CCN(C(=O)C(C)N1C(=O)/C(=C/c2ccco2)SC1=S)C1CCS(=O)(=O)C1 (stereo unspecified)	?	5	105	309
COc1ccc(Cl)cc1NC(=O)C1CC(=O)N(C2CCCCC2)C1 (stereo unspecified)	+	·	96	0
CCCCCCSc1ccc(-c2nc3cc(C)ccn3c2NC2CCCCC2)cc1	i	14	107	235
CS(=O)(=O)c1ccc(-c2csc(C(O)c3cccc(Cl)c3)n2)cc1 (stereo unspecified)	i	-14	·	·
c1ccc(-c2csc(NC3CCCCC3)n2)cc1	·	1	96	232
SMILES	Myeloid diff 2	Vif imaging	Pemphigus Ab inh	T cell HTS
COc1cccc(CN(C)C[C@@H]2OCc3ccccc3-c3c(n(C)c4ccccc34)C(=O)N([C@@H](C)CO)C[C@H]2C)c1	+	·	103	·
COc1ccccc1C(=O)OCC(=O)NC1CCCC1	+	3	?	202
Cc1ccc2c(c1)C(=O)N1[C@H]3c4cc(C)ccc4OC[C@@H]3[C@H](c3ccccc3)[C@]1(C)C(=O)N2	+	-4	99	227
O=C(NCc1ccc(OC(F)(F)F)cc1)c1cccc2c1C(=O)c1ccc(N3CCCCC3)cc1S2(=O)=O	i	55*	127	125
O=C(COC(=O)/C=C/c1ccc(S(=O)(=O)N2CCOCC2)cc1)Nc1ccccc1F	i	14	89	524
CCc1nnc(NC(=O)CCc2ccccc2OC)s1	+	-2	105	i
Cc1nc(-c2ccc(F)cc2)c(CC(=O)N(C)CC(=O)Nc2cccc(F)c2)s1	i	-6	98	·
Cc1cc(SCC(=O)N2c3ccccc3NC(=O)CC2C)nc2ccccc12 (stereo unspecified)	i	·	102	·
CCOC(=O)CN1C(=O)C(=O)N(Cc2c(C)cc(C)cc2C)C1=O	+	-12	93	304
Cc1ccc(SCCCCN2CCOCC2)cc1	i	1	50*	693
Cc1ccc(NC(=O)CSC2=Nc3ccccc3C3CC=NN23)c(C)c1 (stereo unspecified)	i	-1	102	i
